Assay results published in ChEMBL document CHEMBL3085758, “A stereoselective approach to peptidomimetic BACE1 inhibitors” (Eur J Med Chem, 2013).

How the values were obtained:
Beta-secretase 1 [1] = molecular target: T1, Beta-secretase 1 (Homo sapiens, UniProt P56817); experiment: Inhibition of BACE1 in human SH-SY5Y cells expressing APP NFEV and wild-type alpha cleavage site assessed as generation of EV40/EV42 by electrochemiluminescence assay; format: cell-based
Method in brief: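 SHSY5Y cells expressing APP NFEV with wild-type alpha-cleavage site. Compounds started at […], then 3-fold dilutions (10 points). IC50 determined against generation of sAPPb NF and EV40 and EV42 peptides. Run at Merck RL.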

Beta-secretase 1 [2] = molecular target: T1, Beta-secretase 1; experiment: Selectivity ratio of IC50 for BACE1 in human SH-SY5Y cells to IC50 for BACE1 in HEK293 cells; format: cell-based
Beta-secretase 1 [3] = molecular target: T1, Beta-secretase 1; experiment: Inhibition of BACE1 in HEK293 cells expressing APP NFEV and APP K612V mutant assessed as generation of EV40/EV42 by electrochemiluminescence assay; format: cell-based
Method in brief: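 HEK293 cells carrying a proprietary APP construct with modified BACE cleavage sequence (NFEV) and K612V alpha-site mutation. Compounds started at […], then 3-fold dilutions (10 points). IC50 determined against generation of sAPPb NF and EV40 and EV42 peptides. Run at Merck RL.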

Beta-secretase 1 [4] = molecular target: T1, Beta-secretase 1; experiment: Inhibition of human recombinant BACE1 using [acetyl-C(W8044Eu)-EVNLDAEFK-QSY7] as substrate by TR-FRET assay
Method in brief: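 Enzyme (6 nM) incubated with 200 nM europium-labelled TR-FRET substrate in 50 mM NaOAc, 0.005% Triton X-100, pH 4.5; inhibitors in 3.3% DMSO. Time-resolved fluorescence read at excitation 330 nm, emission 615 nm; IC50 from concentration-response curves, mean of at least 3 experiments.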

T1 sequence (P56817 whole entry): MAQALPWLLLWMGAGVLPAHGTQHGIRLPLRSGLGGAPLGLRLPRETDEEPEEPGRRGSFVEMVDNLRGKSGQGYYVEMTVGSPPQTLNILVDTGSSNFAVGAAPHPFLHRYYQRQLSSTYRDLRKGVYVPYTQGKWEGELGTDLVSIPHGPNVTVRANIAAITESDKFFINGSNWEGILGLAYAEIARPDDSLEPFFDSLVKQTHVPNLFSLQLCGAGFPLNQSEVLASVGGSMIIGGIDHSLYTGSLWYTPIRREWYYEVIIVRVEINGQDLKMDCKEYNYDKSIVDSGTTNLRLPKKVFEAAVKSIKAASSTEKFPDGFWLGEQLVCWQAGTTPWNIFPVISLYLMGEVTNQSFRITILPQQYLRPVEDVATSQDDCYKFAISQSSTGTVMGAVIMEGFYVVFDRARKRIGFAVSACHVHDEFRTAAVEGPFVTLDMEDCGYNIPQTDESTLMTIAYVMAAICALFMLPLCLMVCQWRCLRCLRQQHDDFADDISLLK

IC50 (Beta-secretase 1 [4]; read-out: IC50)	Compound	further results
14.9 µM	CC(C)(C)OC(=O)N(Cc1ccccc1)C[C@H](O)c1ccc(C(=O)c2ccccc2)c(NC(=O)[C@@H](NC(=O)OCc2ccccc2)c2ccccc2)c1	
6.4 µM	CC(C)(C)OC(=O)N(C[C@H](O)c1cccc(NC(=O)[C@@H](NC(=O)OCc2ccccc2)c2ccccc2)c1)[C@H](CO)Cc1ccccc1	

Second part, the compound before the results:

Compound	IC50 (Beta-secretase 1 [4]; read-out: IC50)	further results
CC(C)(C)OC(=O)N(Cc1ccccc1)C[C@@H](O)c1cccc(NC(=O)[C@H](NC(=O)OCc2ccccc2)c2ccccc2)c1	4.7 µM	IC50 (Beta-secretase 1 [1]): > 100 µM; Ratio IC50 (Beta-secretase 1 [2]): 10; IC50 (Beta-secretase 1 [3]): > 10 µM
CC(C)(C)OC(=O)N1CCN(c2ccc(-c3ccccc3)c3c2NC(=O)[C@H](c2ccccc2)N=C3)CC1	12.8 µM	
CC(C)(C)OC(=O)N(Cc1ccccc1)C[C@H](O)c1cccc(NC(=O)c2cccc3ccccc23)c1	4.9 µM	IC50 (Beta-secretase 1 [1]): 11 µM; IC50 (Beta-secretase 1 [3]): > 7 µM
CC(C)(C)OC(=O)N1CCN(c2cccc3c2NC(=O)[C@H](c2ccccc2)N=C3)CC1		IC50 (Beta-secretase 1 [4]): Not Active
CC(C)(C)OC(=O)N(Cc1ccccc1)C[C@@H](O)c1cccc(NC(=O)[C@@H](NC(=O)OCc2ccccc2)c2ccccc2)c1	5.2 µM	
CC(C)(C)OC(=O)N(C[C@H](O)c1cccc(NC(=O)[C@@H](NC(=O)OCc2ccccc2)c2ccccc2)c1)[C@H](CO)c1ccccc1	9.2 µM	
CC(C)(C)OC(=O)N(Cc1ccccc1)C[C@H](O)c1ccc(C(=O)c2ccccc2)c(NC(=O)[C@H](NC(=O)OCc2ccccc2)c2ccccc2)c1	18.1 µM	
O=C1Nc2c(N3CCNCC3)ccc(-c3ccccc3)c2C=N[C@H]1c1ccccc1		IC50 (Beta-secretase 1 [4]): Not Active
CC(C)(C)OC(=O)N1CCN(c2ccc(-c3ccccc3)c(C=O)c2NC(=O)[C@@H](NC(=O)OCC2c3ccccc3-c3ccccc32)c2ccccc2)CC1	14.8 µM	
O=C(N[C@H](C(=O)Nc1cccc([C@@H](O)CN[C@H](CO)Cc2ccccc2)c1)c1ccccc1)OCc1ccccc1	7.5 µM	
CC(C)(C)OC(=O)N1CCN(c2cccc(C=O)c2NC(=O)[C@@H](NC(=O)OCc2ccccc2)c2ccccc2)CC1	14.3 µM	
CC(C)(C)OC(=O)N1CCN(c2ccc(-c3ccccc3)c3c2NC(=O)[C@H](c2ccccc2)NC3)CC1		IC50 (Beta-secretase 1 [4]): Not Active
